MDM2 E3 inh: MDM2-luciferase reporter signal enhancers, primary screen, MDM2 E3 ligase inhibitor project, cell-based, luminescence, 1536-well; E3 ubiquitin-protein ligase Mdm2 (Homo sapiens), Q00987; cell-based MDM2 ubiquitination luciferase reporter, 2 h; 0 = plate control, 100 = twice control, blank-subtracted; signal enhancement, % at 5 µM; 210,000 tested, 0.11% active; AID 1230, 2008;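 active means signal enhancement of 30% or more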;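 further: luminescence tracks abundance of the self-degrading MDM2-luciferase fusion protein; higher signal means inhibition of MDM2 E3 ligase activity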
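system = mammalian cells stably expressing self-ubiquitinating, self-degrading MDM2 E3–luciferase fusion | quantity = 2000 cells per well seeded | incubation = 4 h cell settling then 2 h compound exposure, 37 °C | signal = SteadyLite luminescence, 15 min reagent step | benchmarks = plate control and blank wells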
S1P4 antagonist: S1P4 receptor antagonists, primary screen, cell-based; S1P4-expressing cells, antagonist mode, reporter read-out; inhibition, % at 4.98 µM; 220,000 tested, 0.26% active; AID 1510, 2009; in the data active means inhibition above about 29%;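 further: 0% = wells stimulated with agonist and 100% = vehicle wells without agonist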
Target sequence (O95977 whole entry, looked up): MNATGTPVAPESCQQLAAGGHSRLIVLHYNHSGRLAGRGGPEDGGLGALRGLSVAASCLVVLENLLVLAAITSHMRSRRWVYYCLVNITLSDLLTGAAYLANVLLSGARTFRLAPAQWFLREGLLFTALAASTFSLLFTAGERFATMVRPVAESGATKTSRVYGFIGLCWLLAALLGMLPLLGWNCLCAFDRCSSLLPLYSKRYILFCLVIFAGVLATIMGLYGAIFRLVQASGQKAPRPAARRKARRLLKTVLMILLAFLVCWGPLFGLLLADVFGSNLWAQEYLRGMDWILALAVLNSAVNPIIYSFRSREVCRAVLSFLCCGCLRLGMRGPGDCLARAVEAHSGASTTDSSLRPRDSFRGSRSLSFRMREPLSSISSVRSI
Lmaj promast: Leishmania major promastigote growth inhibition, primary screen | Leishmania major promastigotes, resazurin fluorescence viability | inhibition, % at 10 µM | 200,000 tested, 9% active; in the data active means inhibition above about 50%;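 further: promastigotes grown with compound for 44 hours at 28 °C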
S1P3 antagonist: S1P3 receptor antagonists, primary screen, cell-based. Sphingosine 1-phosphate receptor 3 (Homo sapiens), Q99500. CHO S1P3 NFAT-BLA reporter, FRET fluorescence, antagonist mode. inhibition, % at 4.98 µM. 170,000 tested, 0.27% active. AID 485, 2006;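 active means inhibition above the plate cutoff, the mean inhibition of test wells on that plate plus 3 SD, cut at about 28% in these data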;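 further: cells challenged with S1P at its EC80 of 0.8 µM; blue over green emission ratio from cleaved BLA substrate after 4 h stimulation; 0% = S1P-stimulated wells and 100% = unstimulated DMSO-only wells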
S1P4 ag: S1P4 receptor agonists, primary screen, cell-based. Sphingosine 1-phosphate receptor 4 (Homo sapiens), O95977. S1P4-expressing cell line, agonist reporter assay. activation, % at 4.98 µM. 220,000 tested, 0.35% active. AID 1509, 2009; in the data active means activation above about 11%;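 further: 0% = DMSO vehicle and 100% = reference agonist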
The depositor's hits bear a star; . = not tested or not shown. Only a selection was taken, and hits are over-represented in it overall.

SMILES | MDM2 E3 inh | S1P4 antagonist | Lmaj promast | S1P3 antagonist | S1P4 ag
Cc1ccc(OCC(=O)NCC(=O)Nc2ccc(F)cc2)c([N+](=O)[O-])n1 | -4 | 3 | 50* | -14 | 2
O=C(CSc1nnc(Cc2ccccc2)o1)Nc1ccc2c(c1)OCO2 | 4 | 6 | 4 | . | 0
C/C(Cn1cnc([N+](=O)[O-])n1)=N\NC(=O)c1ccc(O)cc1O | 2 | -3 | 7 | -5 | 0
CNCCCOc1ccc(C)cc1Br | -8 | 6 | 11 | . | -2
COc1ccccc1N(C)S(=O)(=O)c1ccc(C(=O)OCC(=O)N2CCCCCC2)cc1 | -11 | -18 | 100* | -23 | 2
COc1ccc(/C=N/OCC(=O)Nc2cc(C)on2)cc1OC | -6 | -7 | -2 | -8 | -3
CCCNS(=O)(=O)c1ccc(CCC(=O)N2CCN(c3ccc(F)cc3)CC2)cc1 | -3 | -3 | 57* | -3 | 1
Cc1cc(C)cc(N(CC(=O)NCc2ccco2)C(=O)CCC(=O)Nc2nccs2)c1 | -6 | -15 | 78* | -13 | -2
COc1cc2c(C(=O)N3CCN(c4cccc(Cl)c4)CC3)cn(C)c(=O)c2cc1OC | -6 | -5 | -3 | . | -5
CN(C)CCCNc1ncc(C(F)(F)F)cc1Cl | -8 | -7 | 2 | -5 | -1
CCOC(=O)N1CCN(S(=O)(=O)c2ccc(C(=O)Nc3nnc(CC)o3)cc2)CC1 | 0 | -21 | 59* | -2 | 2
CCC(CC)NCc1ccc2c(c1)c1ccccc1n2CC | -7 | -5 | 95* | -6 | 2
COc1ccc(NC(=O)/C(=C\c2ccncc2)NC(=O)c2ccccc2)cc1 | -9 | 6 | -4 | -12 | -1
COC(=O)[C@@H]1CCCN1C(=O)CCc1nnc(CCC2CCCCC2)o1 | -10 | -14 | -2 | -8 | 1
COc1cccc(/C=C/C(=O)c2cccc([N+](=O)[O-])c2)c1 | -20 | 14 | 98* | -1 | 2
COc1ccccc1CNC(=O)C1=CCN(S(=O)(=O)c2ccc(C)cc2)CC1 | -5 | 7 | . | 7 | 1
CCOC(=O)C1(CCOC)CCN(C(C)CCc2ccc(OC)cc2)CC1 (stereo not given) | -4 | -12 | 91* | -28 | -1
COc1ccccc1N1CCN(S(=O)(=O)c2ccc3nc(-c4ccccc4)[nH]c3c2)CC1 | -12 | 1 | 57* | 5 | 1
S=C1NCCOCCOCCOCCOCCNC(=S)NCCOCCOCCOCCOCCN1 | 3 | -9 | 2 | . | 1
CCNC(=O)Cn1cc(C(F)(F)F)cc(Cl)c1=O | -12 | -4 | . | -9 | 0
COC(=O)c1cc(OC)c(OC)cc1NC(=O)c1oc2ccccc2c1C | . | 12 | 2 | -7 | 1
COc1ccccc1NC(=S)N(CCCN1CCOCC1)Cc1cn(C)c2ccccc12 | 1 | -18 | 68* | 1 | 1
O=C(Nc1ccc(OCc2ccccc2)cc1)c1ccccc1 | -15 | -13 | -7 | -5 | 0
CN(C)S(=O)(=O)c1cccc(NC(=O)c2cncc(Br)c2)c1 | -1 | -15 | 88* | -2 | -1
Cn1c(=N)n(CC(O)c2cccc3ccccc23)c2ccccc21 (stereo not given) | -11 | -2 | 102* | 3 | -1
SMILES | MDM2 E3 inh | S1P4 antagonist | Lmaj promast | S1P3 antagonist | S1P4 ag
Cc1ccc(NC(=S)N2CCC(N(C)CC3CCCO3)CC2)c(C)c1 (stereo not given) | -11 | 7 | 90* | . | -6
O=C1CSC(c2c(F)cccc2Cl)N1c1cccc(F)c1 (stereo not given) | -30 | -1 | 88* | . | -3
CC1CCN(CCCNC(=O)c2ccc3c(=O)n(CCc4ccccc4)c(=O)[nH]c3c2)CC1 | -10 | -3 | 97* | . | 0
CCOc1cc(NC(=O)c2ccco2)c(OCC)cc1NC(=O)Cc1cccc(OC)c1 | -7 | -13 | 63* | 11 | -1
COC(=O)c1sc(NC(=O)c2ccco2)nc1C | -10 | -24 | -10 | -8 | 1
Clc1cccc(CN2CCC(Cc3ccccc3)CC2)c1 | -11 | -4 | 86* | . | -5
CCOC(=O)C1CCN(C(=O)c2cc(C)n(C(C)(C)C)n2)CC1 | 5 | 5 | . | -10 | -1
Cn1c2c(c(=O)n(C)c1=O)C(c1ccc(Cl)cc1)C(C#N)=C(N)O2 (stereo not given) | -14 | -18 | 0 | -3 | 0
O=C(NNc1nc(=O)c2cccnc2s1)c1ccccc1O | -9 | 6 | 41 | -15 | 1
CCOC(=O)c1ccc(NC(=O)COc2ccc(S(=O)(=O)NC(C)(C)C)cc2)cc1 | 2 | -10 | -1 | . | -1
CCOC(=O)CNC(=S)N(Cc1cccs1)C1CCCCC1 | -14 | -21 | 2 | -14 | 0
CS(=O)(=O)N(Cc1ccccc1)c1ccc(C(=O)N2CCN(c3cccc(Cl)c3)CC2)cc1 | -4 | 5 | 73* | . | 1
Cc1ccc(Cn2ncc(Cl)c(Cl)c2=O)cc1 | 14 | -26 | 60* | -8 | 1
COc1ccc(-c2nc3ccccc3n2OCC(=O)O)cc1 | -39 | -3 | -1 | 15 | 0
C=CCc1cc(C=O)cc(OC)c1OCc1c(Cl)cccc1Cl | -19 | -24 | 79* | . | 2
CCN(CC)CCCNC(=O)c1cc2c(Cl)nc3ccccc3c2s1 | -22 | -20 | 98* | 6 | 0
Cc1nc(SCC(=O)c2cccc([N+](=O)[O-])c2)n[nH]1 | 11 | 4 | -3 | . | -1
CC(NC(=O)CCc1nnc(-c2ccccc2)o1)c1ccccc1 (stereo not given) | -5 | 0 | -4 | 6 | 0
COc1cccc(-n2c(=O)n(Cc3ccccc3)c(=O)c3[nH]cnc32)c1 | -13 | -4 | . | -14 | 0
O=[N+]([O-])c1nn(-c2ccc3c(c2)OCCO3)n(O)c1=NCc1ccccc1Cl | -8 | -22 | 82* | . | 1
CCOc1ccc2nc(NC3=NCN(Cc4ccco4)CN3)nc(C)c2c1 | . | . | . | -10 | .
O=S(=O)(c1ccc(Cl)cc1)N1CCN(C2CCCCCC2)CC1 | -8 | -2 | 90* | 9 | -2
Cc1ccc2[nH]c(=O)c3cc(C(=O)N(C)Cc4ccco4)sc3c2c1 | 1 | -8 | 56* | 6 | -1
O=C(O)COCC(=O)NCc1csc2ccccc12 | -6 | 22 | . | 1 | 2

Screening results deposited in PubChem BioAssay by several laboratories.
